The values that follow come from ChEMBL document CHEMBL2151009, “Structures and mechanisms of antitumor agents: xestoquinones uncouple cellular respiration and disrupt HIF signaling in human breast tumor cells” (J Nat Prod, 2012).

Assay [1] relates to T47D. Kind of assay: Decrease in mitochondrial membrane potential in human T47D cells at 10 uM after 15 to 20 mins by TMRM assay. It counts as functional, cell-based. An outline of the steps:
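T47D cells preloaded with TMRM, then given compound. Epifluorescence images taken before and 15–20 min after addition. Per-cell fluorescence intensity quantified; solvent control 0.26% DMSO; FCCP as reference. Groups compared by unpaired t test.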

Assay [2] deals with T1, Hypoxia inducible factors; HIF-1-alpha, HIF-2-alpha (Homo sapiens, UniProt Q16665+Q99814). Description: Inhibition of HIF1-mediated VEGF production in human T47D cells under 1,10-phenanthroline-induced hypoxic condition at 10 uM after 16 hrs by ELISA. The class given is cell-based. Summed up: (§1)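 T47D cells exposed 16 h to hypoxia (1% O2) or to 1,10-phenanthroline (10 μM), with compound at 10 μM. Secreted VEGF in conditioned medium measured by ELISA and normalized to cellular protein. Cycloheximide 10 μM as positive control; normoxic medium control included. Mean + SD of one experiment in triplicate.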
In general terms: In an ELISA, binding on a coated surface is turned into a signal by an enzyme label.

The subject of assay [3] is MDA-MB-231. Description: Cytotoxicity against human MDA-MB-231 cells after 48 hrs by SRB assay. It counts as functional, cell-based. The conditions noted are these: MDA-MB-231, 48 h. An outline of the steps:
(§2)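 Cells from ATCC treated 48 h with compounds from DMSO stocks (final DMSO under 0.5%). IC50 and 95% CI fitted from one experiment run in triplicate.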

For assay [4], the system named is T47D. Description: Cytotoxicity against human T47D cells after 48 hrs by SRB assay. The class given is functional, cell-based. Summed up:
as §2
In general terms: In SRB staining, fixed cells bind dye roughly in proportion to their protein.

For assay [5], the target named is T1, Hypoxia inducible factors; HIF-1-alpha, HIF-2-alpha. Description: Inhibition of 1,10-phenanthroline-induced HIF1 activation in human T47D cells after 16 hrs by HRE3-TK-luciferase reporter gene assay. The class given is cell-based. Summed up: (§3)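 T47D reporter assay for HIF-1 activity. Induced by hypoxia (1% O2) or by 1,10-phenanthroline (10 μM). Compounds tested at 0.3–30 μM in half-log steps; cycloheximide 1 μM as positive control. Luciferase signal expressed as % inhibition of the induced control without compound. IC50 and 95% CI from one experiment in triplicate.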
A general note: A reporter such as luciferase makes a cellular process visible.

For assay [6] the target is unchanged. Description: Inhibition of hypoxia-induced HIF1 activation in human T47D cells after 16 hrs by HRE3-TK-luciferase reporter gene assay. The class given is cell-based. An outline of the steps: as §3
Assay [7] shares this target. Kind of assay: Inhibition of HIF1-mediated VEGF production in human T47D cells under hypoxic condition at 10 uM after 16 hrs by ELISA. The class given is cell-based. An outline of the steps: as §1
Assay [8] deals with T47D. Description: Effect on cellular respiration in human T47D cells assessed as increase in oxygen consumption at 10 to 30 uM. It counts as functional. An outline of the steps: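 Oxygen consumption of intact respiring T47D cells. Compound added in half-log increments; FCCP as reference uncoupler. Rate expressed as % of untreated control. For 10 and 30 μM: mean + SD from three independent experiments. Lower concentrations: n = 2.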

For assay [9], the system named is MDA-MB-231. Description: Cytotoxicity against human MDA-MB-231 cells assessed as decrease in cell viability at 30 uM after 48 hrs by SRB assay. It counts as functional.
Assay [10] deals with T47D. Description: Cytotoxicity against human T47D cells assessed as decrease in cell viability at 30 uM after 48 hrs by SRB assay. The class given is functional.

Counter-ions that a name gives are not always drawn. Calls of active or inactive are those of the source. No cut-off for these calls is given here. Some results are limits rather than exact numbers.

A word on the IC50: it is the concentration that inhibits the measured activity by half. Lower therefore signals greater potency. Turning to `C[C@@]12CCCc3coc(c31)C(=O)c1cc3c(cc12)C(=O)C=C(CO)C3=O`, in the assay with T47D [1], the outcome was Active. Further, the inhibition entry in [2] and in [7] was “Active” throughout. The IC50 in the assay on MDA-MB-231 [3] amounted to 6.5 µM; in the assay on T47D [4] it was 3.6 µM; in [5], 1.2 µM; in assay [6], 1.7 µM. Besides, in the assay on T47D [8], the Activity came out at 47%.

As to `C[C@@]12CCCc3coc(c31)C(=O)c1cc3c(cc12)C(=O)C(CO)=CC3=O`, the inhibition result in assay [2] and in assay [7] was “Active” each time. For the same compound, the IC50 in the assay with MDA-MB-231 [3] is 6.3 µM; with T47D [4] it was 4.3 µM; in [5] it was 1.5 µM; in assay [6], 2.3 µM.

As to `C[C@@]12CCCc3coc(c31)C(=O)c1cc3c(cc12)C(=O)CCC3=O`, the inhibition entry in [2] and in assay [7] was “inactive” each time. The IC50 turned out to be 28.1 µM in the assay on MDA-MB-231 [3], 15.9 µM with T47D [4], 4.2 µM in assay [5] and 10.6 µM in [6].

Take `C[C@@]12CCCc3coc(c31)C(=O)c1cc3c(cc12)C(=O)C1=NCCS(=O)(=O)C1=C3O` [ADOCIAQUINONE A]: the result in the assay on T47D [1] was inactive. For the same compound, the inhibition result in [2] is “Active”. Moreover, the IC50 with MDA-MB-231 [3] came to 6.3 µM; in the assay with T47D [4] it was 2.6 µM; in assay [5] it was 0.2 µM; in assay [6] it was 6.4 µM. For the same compound, the inhibition entry in [7] is “inactive”. The Activity with T47D [8] was determined as 47%.

Turning to `C[C@@]12CCCc3coc(c31)C(=O)c1cc3c(cc12)C(=O)C1=C(NCCS1(=O)=O)C3=O` [ADOCIAQUINONE B], in assay [2], the inhibition result was “Active”. The IC50 was found to be 6.1 µM in the assay with MDA-MB-231 [3], 2.9 µM with T47D [4], 0.2 µM in [5] and 4.6 µM in [6]. Besides, in assay [7], the inhibition entry is “inactive”.

In the case of `C[C@@]12CCCc3coc(c31)C(=O)c1cc3c(O)ccc(OS(=O)(=O)O)c3cc12` [XESTOQUINOL SULFATE], the IC50 (with MDA-MB-231 [3]; in the assay on T47D [4]; in assay [5]; in assay [6]) was above 30 µM in each case. Moreover, the Activity in the assay on MDA-MB-231 [9] and in the assay with T47D [10] was below 5% throughout.

For `C[C@@]12CCCc3coc(c31)C(=O)c1cc3c(cc12)C(=O)C=CC3=O` [XESTOQUINONE], in the assay with T47D [1], the result was inactive. For the same compound, the inhibition entry in [2] and in assay [7] was “inactive” throughout. Moreover, the IC50 with MDA-MB-231 [3] amounted to 20.6 µM; in the assay on T47D [4], 13.8 µM; in assay [5], 7.3 µM; in [6], 12.3 µM. In addition, the Activity with T47D [8] was 47%.
